According to ChEMBL document CHEMBL1671644, “Inhibition of human immunodeficiency virus type 1 infection by the candidate microbicide dapivirine, a nonnucleoside reverse transcriptase inhibitor” (Antimicrob Agents Chemother, 2009):

Experiments:
Format in all cases: functional
[1] = tested on: Human immunodeficiency virus 1; assay: Antiviral activity against HIV-1 subtype CRF01_AE V022822 infected in human MT4 cells assessed as inhibition of viral replication relative to HIV-1 3B
Outline: (§1)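 MT-4 cells (3 x 10^4/well) infected with site-directed mutants or recombinant clinical isolates (200 TCID50/well) with drug, cultured 3 to 5 days. Viability read by MTT colorimetric antivirogram assay. IC50 by nonlinear regression; fold change = IC50 for the test isolate / IC50 for wild-type HIV-1 IIIB tested in parallel (mean or median).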

[2] = tested on: Human immunodeficiency virus 1; assay: Antiviral activity against HIV-1 subtype H V029523 harboring NNRTI K101Q and V179I mutant infected in human MT4 cells assessed as inhibition of viral replication relative to HIV-1 3B; outline: as §1
[3] = tested on: Human immunodeficiency virus 1; assay: Antiviral activity against HIV-1 subtype H V022827 harboring NNRTI V179I mutant infected in human MT4 cells assessed as inhibition of viral replication relative to HIV-1 3B; outline: as §1
[4] = tested on: Human immunodeficiency virus 1; assay: Antiviral activity against HIV-1 SF162 infected in hu-SCID mouse assessed as protection from viral infection at 225 uM; conditions: Human immunodeficiency virus 1, SF162 ISOLATE
[5] = tested on: Human immunodeficiency virus 1; assay: Antiviral activity against HIV-1 subtype CRF02_AG V022826 infected in human MT4 cells assessed as inhibition of viral replication relative to HIV-1 3B; outline: as §1
[6] = tested on: Human immunodeficiency virus 1; assay: Antiviral activity against HIV-1 subtype F V029522 infected in human MT4 cells assessed as inhibition of viral replication relative to HIV-1 3B; outline: as §1

Compound: Cc1cc(C)c(Nc2ccnc(Nc3ccc(C#N)cc3)n2)c(C)c1 [DAPIVIRINE]
- Ratio IC50 [1]: 0.9
- Ratio IC50 [2]: 1.4
- Ratio IC50 [3]: 0.9
- inhibition in vivo at 225 µM [4]: 85.7%
- Ratio IC50 [5]: 1
- Ratio IC50 [6]: 1.5
